The campaign covered roughly 2,300 compounds. About 25 (1%) were called active. The entries come from a sample that favours actives as a whole. Values without a mark were called inactive.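 Rule for the calls: active = mean inhibition over three replicate wells above the hit threshold derived in the earlier primary screen (cut at about 45% in these data); inactive = the rest.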

This assay has as its system Hepatitis C virus core protein (core106 dimerization). In words: inhibitors of HCV core protein dimerization, confirmation, biochemical, TR-FRET, triplicate (AID 2152).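 Note: 0% = DMSO wells and 100% = unlabelled core106 competitor control.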 The following applies: TR-FRET GST-/Flag-core106 dimerization, HTRF; at 5 µM; active compounds read high. A digest of the protocol:
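Material: GST- and Flag-tagged HCV core106 peptides, dimerization via antibody TR-FRET. Medium: HEPES/KF buffer, pH 7.45. Doses: one 5 µM dose, 0.5% DMSO. Times: 4 h incubation, 22.5 °C. Detection: TR-FRET, excitation 340 nm, emission 671 and 617 nm. Measure: percent inhibition from emission ratio. Controls: unlabelled core106 and DMSO wells.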
(TR-FRET usually uses a lanthanide donor and a delayed reading to cut background.)
For the compound `CC(C)(C)C(=O)COC(=O)c1c2c(nc3ccccc13)CCC2`, the inhibition was -3.89%.
The value for `O=C(O)CCC(=O)N1N=C(c2cccs2)CC1c1cn(-c2ccccc2)nc1-c1ccccc1` (centres undefined) was 7.42%; that for `Cc1ccc(C)c(NC(=O)CSc2nc3nc(-c4cccs4)cc(C(F)(F)F)c3c(=O)[nH]2)c1` was 4.9%.
The value for `CCCc1nc2sc3c(SCC(=O)NCc4ccco4)ncnc3c2c2c1CCC2` was 15.9%; that for `O=C1c2c(O)cccc2Cc2cccc(O)c21` was 53.6% (active).
The value for `O=C(Nc1nnc(-c2ccccc2Cl)o1)c1nc2ccccc2s1` was -8.09%.
As for `COc1ccccc1/C=c1\sc2nc(-c3ccco3)nn2c1=O`, the inhibition was 8.15%.
In the case of `Cc1ccc(NC(=O)c2cc(-c3ccc(C)o3)nc3ccccc23)cc1`, the inhibition is -0.19%.
Take `COc1ccc(C2=NN(c3nc(-c4ccccc4)c(CC(=O)O)s3)C(c3ccco3)C2)cc1` (centres undefined): the inhibition was 51.3% (active).
The value for `Cc1ccc(C)c(N2CCN(C(=O)CSc3ccsc3[N+](=O)[O-])CC2)c1` was 12.5%.
The value for `Cc1ccc(NC(=O)N(Cc2ccc3c(c2)OCO3)Cc2cc3cc4c(cc3[nH]c2=O)OCCO4)cc1` was 2.67%.
With `COc1ccc(CC(=O)OCC(=O)Nc2ncc(Cl)cc2Cl)cc1`, the inhibition was -1.83%.
The value for `CCc1ccc(-c2csc(NC(=O)C3=NN(c4ccccc4)C(=O)CC3)n2)cc1` was -3.1%.
In the case of `O=c1cc(-c2ccccc2Cl)c2c([nH]1)CCC2`, the inhibition is -2.22%.
The value for `O=C(Nc1ccc(Cl)c([N+](=O)[O-])c1)c1cnccn1` was 6.55%; that for `C=CCn1nnc2sc3c(c2c1=O)CCC(C)C3` (centres undefined) was -1.29%; that for `C=CCN1C=C2C(=O)C(C)(OC(=O)CCc3ccccc3)C(=O)C=C2C=C1c1ccc(C#N)cc1` (centres undefined) was 0.52%.
The value for `CC1CC1C(=O)Nc1nc(-c2cccs2)c(-c2cccs2)s1` (centres undefined) was 7.18%.
As to `CCN(CC(=O)Nc1ccc(OC)cc1)C(=O)Cc1cccs1`, the inhibition was 6.25%.
For the compound `Cc1oc(-c2ccc(Cl)cc2)cc1-c1nn2c(-c3ccoc3C)nnc2s1`, the inhibition is 52.5% (active).
Then `COc1ccc(/C=N/NC(=O)c2nn(-c3ccc(Cl)cc3)c(=O)c3c(N)scc23)cc1`, with 9.33%; and `COc1ccc(-c2cc(OC(=O)c3ccc(F)cc3)c3c(C)oc(C)c3c(=O)c2)cc1`, with 0.02%; and `O=C1CCCC2=C1C(c1cn(-c3ccccc3)nc1-c1cccs1)c1c([nH]c(=O)[nH]c1=O)N2` (centres undefined), with 0.06%.
The value for `Cc1cc([N+](=O)[O-])cc2c1NC(c1ccccn1)C1CC=CC21` (centres undefined) was 8.17%.
The value for `Cc1cc(C)c(S(=O)(=O)N2CCOC2CNC(=O)C(=O)NCCc2ccc(S(N)(=O)=O)cc2)c(C)c1` (centres undefined) was -0.31%; that for `Cc1ccc2nc(N3CCN(S(=O)(=O)c4ccc5c(c4)OCCO5)CC3)c(C#N)cc2c1` was 14.6%.
With `N#CC1=C(N)SC(N)=C(C#N)C1CCc1ccccc1`, the inhibition was -1.8%.
The value for `Cc1[nH]c2ccccc2c1CCNC(=O)c1ccc2c(c1[N+](=O)[O-])C(=O)c1ccccc1C2=O` was -6.67%.
The value for `CCOc1cc(/C=N\NC(=O)c2ccc(NC(=O)C(C)(C)C)cc2)ccc1OC(=O)c1cccc(C)c1` was -6.21%.
As to `O=c1ccc2c(-c3ccccc3)c3ccc(O)cc3oc-2c1`, the inhibition is -13.9%.
As for `Cc1ccc(NC(=O)Nc2nnc(Cc3ccc([N+](=O)[O-])cc3)s2)cc1`, the inhibition was 6.61%.
The value for `Cc1ccc(Cn2c(SCC(=O)Nc3cc(C)on3)nc3ccccc3c2=O)cc1` was 9.61%; that for `COc1ccc(C(=O)N/N=C(\C)c2ccc3c(c2)C2C=CCC2C(c2ccccc2)N3)cc1` (centres undefined) was 1.09%; that for `Cc1ccc(-c2csc(N3N=C(c4ccccc4)/C(=C\c4ccc(N(C)C)cc4)C3=O)n2)cc1` was 1.99%.
Then `Cc1ccc(O)c(N=CC2=C(O)c3ccccc3C2=O)c1`, with 7.52%; and `CCOc1cc(/C=N/NC(N)=O)cc(Br)c1OCC(=O)Nc1cccc2ccccc12`, with 2.46%.
Then `CCN1C=C(Cc2cccs2)C2=C(C1)C(c1cccs1)C(C#N)=C(N)O2` (centres undefined), with -3.27%; and `CCN(CC)c1ccc(/C=N/NC(=O)Cc2nnc(NC(=O)Nc3ccccc3)s2)cc1`, with -1.4%.
Regarding `C=C(NC(=O)C(=C)NC(=O)c1csc(C2=NC3c4csc(n4)C4NC(=O)c5csc(n5)C([C@@](C)(O)C(C)O)NC(=O)C5CSC(=N5)/C(=C\C)NC(=O)C(C(C)O)NC(=O)c5csc(n5)[C@]3(CC2)NC(=O)C(C)NC(=O)C(=C)NC(=O)C(C)NC(=O)C(C(C)CC)NC2C=Cc3c(C(C)O)cc(nc3C2O)C(=O)OC4C)n1)C(N)=O` (some centres undefined), the inhibition was 47.5% (active).
The value for `Cc1ccc2nc(C)cc(C(=O)OCC(=O)c3ccc(Cl)c([N+](=O)[O-])c3)c2c1` was -4.97%.
The value for `COc1ccc(CCNC(=O)c2ccc3c(c2)NC(=O)C(CSCc2cc(C)ccc2C)N3)cc1OC` (centres undefined) was 2.87%; that for `O=C(NCc1ccco1)C(c1ccco1)N(C(=O)Cn1nnc2ccccc21)c1ccc2c(c1)CCC2` (centres undefined) was 6.56%; that for `Cc1ccc(Cc2c(C)nc3nc(SCC(=O)NCCCN4CCCCCC4)nn3c2C)cc1` was 89.8% (active).
The value for `CCCCN(C(=O)c1cc(-c2ccco2)nc2ccccc12)c1c(N)n(CCCC)c(=O)[nH]c1=O` was -1.63%; that for `O=C(COc1ccc([N+](=O)[O-])cc1)Nc1nnc(-c2cccnc2)s1` was 16.4%; that for `Cc1sccc1C1C(C#N)=C(N)SC(N)=C1C#N` was 32.6%.
For `Cc1oc(-c2ccc(F)cc2)cc1-c1nn2c(-c3ccoc3C)nnc2s1`, the inhibition was 20.6%.
Regarding `COc1ccc(NC(=O)NNC(=O)COc2ccc3cc(Br)ccc3c2)c(OC)c1`, the inhibition is 0.29%.
Turning to `Cc1ccc(C2C(C#N)=C(N)SC(N)=C2C#N)c(C)c1`, the inhibition was 58% (active).
`COc1ccc2c(c1[N+](=O)[O-])CCC/C2=N/OC(=O)c1ccccc1SC`: the inhibition was -1.21%.
Consider `COc1ccccc1/C=C/C=c1\sc2nc(=O)c(Cc3ccccc3)nn2c1=O`, for which the inhibition is 46.4% (active).
Then `COc1cccc(/C=N/NC(=O)c2nc(-c3ccccc3)cc(-c3ccccc3)n2)c1`, with 6.79%; and `CCN(CC(=O)Nc1c(F)cccc1F)C(=O)c1cccc(-n2cccc2)c1`, with 3.91%; and `CC(C)Cc1nc(N2CCN(C(=O)c3ccco3)CC2)c(C#N)c2c1CCC2`, with -9.13%.
For the compound `COC(=O)c1ccccc1NC(=O)CN1C(=O)C2CCCN2c2ncc(Cl)cc21` (centres undefined), the inhibition is 4.11%.
Then `Cc1ccccc1N1C(S)=C(C#N)C(=O)NC1c1ccco1` (centres undefined), with 9.88%; and `N#CC(=C1CCCC1)c1nc(-c2ccccc2O)cs1`, with -2%.
Then `CCOC(=O)C1=C(c2ccccc2)NC(=S)NC1c1cc([N+](=O)[O-])ccc1OC` (centres undefined), with -1.99%.
Then `Cc1cccc(N2CC(C(=O)Nc3nnc(SCc4ccccn4)s3)CC2=O)c1` (centres undefined), with 21.3%.
With `O=[N+]([O-])c1ccc(Oc2cc(NC3CCCCCCC3)c([N+](=O)[O-])cc2[N+](=O)[O-])cc1`, the inhibition is -0.42%.
Then `O=C(Nc1ccccc1)c1ccc(Nc2c([N+](=O)[O-])cc([N+](=O)[O-])c3ccccc23)cc1`, with 1.02%; and `Cc1cc(Br)c2nc3c(c(C(=O)O)c2c1)CCCCC3`, with 46.4% (active).
Then `O=C(Nc1ccc2c(c1)OCO2)c1cc(-c2cccnc2)nc2ccccc12`, with -0.48%.
On to `COc1ccc(C=O)cc1COc1ccc(F)cc1F`, for which the inhibition was -6.06%.
The value for `COc1ccccc1Nc1ncc(-c2cccs2)s1` was -8.18%; that for `O=C(Nc1ccc(Cl)c(Cl)c1)Nc1nnc(-c2ccncc2)s1` was 38.8%; that for `COc1ccc(NS(=O)(=O)c2ccc(O)c(NC(=O)c3cc4c(C)nn(-c5ccc(F)cc5)c4s3)c2)cc1` was -2.83%.
As for `Cc1ccc(N2C(=O)N3[C@H](c4ccc(F)cc4)[C@@H]4C(=O)N(C5CCCCC5)C(=O)[C@@H]4[C@]3(Cc3ccccc3)C2=O)cc1`, the inhibition is -1.83%.
With `CN(CC(=O)Nc1sccc1C#N)C1CCCCC1`, the inhibition was 6.43%.
Then `O=C(c1ccco1)N1CCN(c2nc(C3CC3)nc3c2nnn3Cc2ccccc2Cl)CC1`, with -2.25%; and `O=C(COC(=O)c1cccc(S(=O)(=O)N2CCc3ccccc3C2)c1)NCc1ccco1`, with 2.63%; and `COc1ccc2c(c1)[nH]c(=O)c1sc3ccccc3c12`, with -0.73%.
Then `Cc1csc(SCC(=O)Nc2sc3c(c2C#N)CCC3)n1`, with -4.85%; and `CCOC(=O)c1ccc(NC(=O)COc2ccc(-n3cnnn3)cc2)cc1`, with 3.21%; and `O=C(O)C1Nc2c(O)cccc2C2C=CCC12` (centres undefined), with 53.8% (active).
The value for `COc1ccc(/C=C/C(=O)Nc2cc(C)nn2-c2nc3ccccc3n2Cc2cccc([N+](=O)[O-])c2)cc1` was -5.15%; that for `O=C1C2C3C=CC(C4CC34)C2C(=O)N1/N=C/c1ccc(-c2ccc(Cl)cc2[N+](=O)[O-])o1` (centres undefined) was -5.46%.
For `Cc1ccc2nc(/C(C#N)=C\c3ccc(Oc4ccc(C(F)(F)F)cc4[N+](=O)[O-])cc3)[nH]c2c1`, the inhibition was -6.22%.
The value for `O=C1c2ccccc2C(Nc2ccc3c(c2)OCO3)N1Cc1ccc2c(c1)OCO2` (centres undefined) was -1.13%.
On to `CS(=O)(=O)N1CCc2cc(-c3csc(NC(=O)C(c4ccccc4)c4ccccc4)n3)ccc21`, for which the inhibition is -5%.
Then `Cc1ccccc1N1CC(C(=O)Nc2nnc(SCc3ccccn3)s2)CC1=O` (centres undefined), with 0.24%; and `CSc1nc(N(C)CCO)c2sc3nc(-c4ccco4)c4c(c3c2n1)CCC4`, with -23.5%; and `CCn1cc([N+](=O)[O-])c(C(=O)N2N=C(c3cccc4ccccc34)CC2c2ccccc2O)n1` (centres undefined), with 7.15%.
Take `COc1ccc(-n2c(-c3ccccc3)nc(=S)c3c2CCCC3)cc1`: the inhibition is 33.8%.
Then `CC1(C)Cc2c(C#N)c(N3CCN(C(=O)c4ccccc4Cl)CC3)nc(-c3ccco3)c2CS1`, with 16.3%; and `COc1cccc(NC(=O)c2cc(-c3ccc(C)o3)nc3ccccc23)c1`, with -3.59%.
Then `COc1cccc(NC(=S)Nc2cc(C)cc(C)n2)c1`, with 72.9% (active).
Then `CCOc1ccc(C2C(C#N)=C(N)SC(N)=C2C#N)cc1OCC`, with 31.4%; and `O=C(N/N=C/c1ccc(N2CCCCC2)o1)C(O)(c1ccccc1)c1ccccc1`, with -3.6%.

What is called inhibition is the change of the read-out against control, counted positive when it falls.

The record behind these values is PubChem BioAssay AID2152 (The Scripps Research Institute Molecular Screening Center, 2009).
